Data reported in ChEMBL document CHEMBL1250422 (Bioorg Med Chem, 2010).

Columns and labels:
Galectin-9 = Galectin-9 (Homo sapiens, UniProt O00182); assay: Binding affinity to human galectin 9 N-terminal domain at 20 degC by competitive fluorescence polarization assay
Method in brief: (§1)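 Human galectin (galectin-3, or the N-terminal domain of galectin-8 or -9) run in a competitive fluorescence polarization assay at 20 °C. Kd values were derived from inhibition of the fluorescent probe binding.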

Galectin-7 = Galectin-7 (Homo sapiens, UniProt P47929); assay: Binding affinity to human galectin 7 at 4 degC by competitive fluorescence polarization assay
Method in brief: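 Human galectin-7 was tested in a competitive fluorescence polarization assay at 4 °C because assay sensitivity is lower. Kd values were derived from inhibition of the fluorescent probe binding.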

Galectin-3 = Galectin-3 (Homo sapiens, UniProt P17931); assay: Binding affinity to human galectin 3 at 20 degC by competitive fluorescence polarization assay; method in brief: as §1
Galectin-8 = target: T1, Galectin-8 (Homo sapiens, UniProt O00214); assay: Binding affinity to human galectin 8 N-terminal domain at 20 degC by competitive fluorescence polarization assay; method in brief: as §1
T1 sequence (O00214 whole entry): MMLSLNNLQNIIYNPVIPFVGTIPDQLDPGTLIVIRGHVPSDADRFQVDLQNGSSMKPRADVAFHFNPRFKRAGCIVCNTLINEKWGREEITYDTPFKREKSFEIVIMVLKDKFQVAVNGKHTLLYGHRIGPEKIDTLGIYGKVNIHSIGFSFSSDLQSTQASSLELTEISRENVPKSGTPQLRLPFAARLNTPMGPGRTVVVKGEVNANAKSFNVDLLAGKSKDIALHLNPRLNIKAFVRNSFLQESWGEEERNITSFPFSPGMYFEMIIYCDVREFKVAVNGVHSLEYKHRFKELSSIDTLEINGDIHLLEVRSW

Chain of Galectin-9 (O00182 whole entry, the tested form may be a part): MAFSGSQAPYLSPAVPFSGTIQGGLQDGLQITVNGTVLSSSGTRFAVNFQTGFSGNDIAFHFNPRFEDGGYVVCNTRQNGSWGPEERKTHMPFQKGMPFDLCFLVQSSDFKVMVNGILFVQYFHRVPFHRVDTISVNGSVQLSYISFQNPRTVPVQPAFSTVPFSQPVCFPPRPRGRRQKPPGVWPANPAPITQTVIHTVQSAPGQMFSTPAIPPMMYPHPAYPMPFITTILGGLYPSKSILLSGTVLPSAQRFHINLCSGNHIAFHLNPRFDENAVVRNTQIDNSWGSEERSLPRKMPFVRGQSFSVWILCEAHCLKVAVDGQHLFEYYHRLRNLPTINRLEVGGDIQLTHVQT
Chain of Galectin-3 (P17931 whole entry, the tested form may be a part): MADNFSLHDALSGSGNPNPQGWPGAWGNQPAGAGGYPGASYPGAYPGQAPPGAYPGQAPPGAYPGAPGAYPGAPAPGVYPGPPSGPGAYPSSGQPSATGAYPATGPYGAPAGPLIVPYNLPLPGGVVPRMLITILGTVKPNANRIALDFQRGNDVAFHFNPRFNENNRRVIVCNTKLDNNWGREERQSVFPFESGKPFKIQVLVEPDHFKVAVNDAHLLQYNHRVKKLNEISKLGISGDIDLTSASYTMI
Chain of Galectin-7 (P47929 whole entry): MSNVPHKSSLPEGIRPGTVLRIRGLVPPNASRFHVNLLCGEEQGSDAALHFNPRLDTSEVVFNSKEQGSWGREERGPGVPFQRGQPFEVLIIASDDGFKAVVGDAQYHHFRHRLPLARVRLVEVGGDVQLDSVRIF

Row | Kd (Galectin-9) [µM] | Kd (Galectin-7) [µM] | Kd (Galectin-3) [µM] | Kd (Galectin-8) [µM] | Compound
1 | 0.74 | 3.4 | 0.065 | 66 | C=CCNC(=O)c1cn([C@H]2[C@@H](O)[C@@H](CO)O[C@@H](S[C@@H]3O[C@H](CO)[C@H](O)[C@H](n4cc(C(=O)NCC=C)nn4)[C@H]3O)[C@@H]2O)nn1
2 | > 5000 | 2700 | > 2000 | > 5000 | CS[C@@H]1O[C@H](CO)[C@H](O)[C@H](n2nnc(C(N)=O)c2N)[C@H]1O
3 | 1.8 | 2.8 | 0.05 | 100 | COc1cc(OC)cc(C(=O)N[C@@H]2[C@@H](O)[C@@H](S[C@@H]3O[C@H](CO)[C@H](O)[C@H](NC(=O)c4cc(OC)cc(OC)c4)[C@H]3O)O[C@H](CO)[C@@H]2O)c1
4 | 1.1 | 2 | 0.15 | 20 | O=C(NCCc1ccccc1)c1cn([C@H]2[C@@H](O)[C@@H](CO)O[C@@H](S[C@@H]3O[C@H](CO)[C@H](O)[C@H](n4cc(C(=O)NCCc5ccccc5)nn4)[C@H]3O)[C@@H]2O)nn1
5 | > 5000 | 2400 | > 5000 | > 5000 | CS[C@@H]1O[C@H](CO)[C@H](O)[C@H](n2ccnn2)[C@H]1O
6 | > 5000 | 2200 | > 5000 | > 5000 | CCCc1cn([C@H]2[C@@H](O)[C@@H](CO)O[C@@H](SC)[C@@H]2O)nn1
7 | > 5000 | 2500 | > 5000 | > 5000 | CS[C@@H]1O[C@H](CO)[C@H](O)[C@H](n2cc(CO)nn2)[C@H]1O
8 | 12 | 74 | 1.5 | > 2000 | CO[C@@H]1O[C@H](CO)[C@@H](O[C@@H]2O[C@H](CO)[C@H](O)[C@H](n3cc(C(=O)NCc4ccccc4)nn3)[C@H]2O)[C@H](O)[C@H]1NC(C)=O
9 | 13 | 83 | 0.66 | > 2000 | CO[C@@H]1O[C@H](CO)[C@@H](O[C@@H]2O[C@H](CO)[C@H](O)[C@H](n3cc(C(=O)Nc4cccc5ccccc45)nn3)[C@H]2O)[C@H](O)[C@H]1NC(C)=O
10 | 1.1 | 5.4 | 0.029 | 58 | CCCCNC(=O)c1cn([C@H]2[C@@H](O)[C@@H](CO)O[C@@H](S[C@@H]3O[C@H](CO)[C@H](O)[C@H](n4cc(C(=O)NCCCC)nn4)[C@H]3O)[C@@H]2O)nn1
11 | 0.53 | 8.3 | 0.39 | 47 | O=C(NCc1ccccc1)c1cn([C@H]2[C@@H](O)[C@@H](CO)O[C@@H](S[C@@H]3O[C@H](CO)[C@H](O)[C@H](n4cc(C(=O)NCc5ccccc5)nn4)[C@H]3O)[C@@H]2O)nn1
12 | 2.1 | 5 | 0.12 | 58 | CC(O)CNC(=O)c1cn([C@H]2[C@@H](O)[C@@H](CO)O[C@@H](S[C@@H]3O[C@H](CO)[C@H](O)[C@H](n4cc(C(=O)NCC(C)O)nn4)[C@H]3O)[C@@H]2O)nn1 (some centres undefined)
13 | 2.3 | 4.7 | 0.25 | 90 | COCCNC(=O)c1cn([C@H]2[C@@H](O)[C@@H](CO)O[C@@H](S[C@@H]3O[C@H](CO)[C@H](O)[C@H](n4cc(C(=O)NCCOC)nn4)[C@H]3O)[C@@H]2O)nn1
14 | 73 | 130 | – | > 2000 | CNC(=O)c1cn([C@H]2[C@@H](O)[C@@H](CO)O[C@@H](O[C@H]3[C@H](O)[C@@H](NC(C)=O)[C@H](OC)O[C@@H]3CO)[C@@H]2O)nn1
15 | 0.91 | 8 | 0.12 | 81 | CNC(=O)c1cn([C@H]2[C@@H](O)[C@@H](CO)O[C@@H](S[C@@H]3O[C@H](CO)[C@H](O)[C@H](n4cc(C(=O)NC)nn4)[C@H]3O)[C@@H]2O)nn1
16 | > 100 | > 100 | 0.48 | > 100 | CO[C@@H]1O[C@H](CO)[C@@H](O[C@@H]2O[C@H](CO)[C@H](O)[C@H](NC(=O)c3ccc4ccccc4c3)[C@H]2O)[C@H](O)[C@H]1NC(C)=O
17 | 430 | > 5000 | 1300 | > 5000 | COC(=O)c1cn([C@H]2[C@@H](O)[C@@H](CO)O[C@@H](SC)[C@@H]2O)nn1

Row | Kd (Galectin-9) [µM] | Kd (Galectin-7) [µM] | Kd (Galectin-3) [µM] | Kd (Galectin-8) [µM] | Compound
18 | 1000 | > 5000 | 1600 | > 5000 | CS[C@@H]1O[C@H](CO)[C@H](O)[C@H](n2cc(C3(O)CCCCC3)nn2)[C@H]1O
19 | 1300 | 1700 | 150 | > 5000 | CS[C@@H]1O[C@H](CO)[C@H](O)[C@H](n2cc(-c3ccccc3)nn2)[C@H]1O
20 | 2100 | 2800 | 130 | > 5000 | COc1cccc(-c2cn([C@H]3[C@@H](O)[C@@H](CO)O[C@@H](SC)[C@@H]3O)nn2)c1
21 | > 5000 | 2000 | 260 | – | COc1ccc(-c2cn([C@H]3[C@@H](O)[C@@H](CO)O[C@@H](SC)[C@@H]3O)nn2)cc1
22 | 1700 | > 2000 | 200 | > 5000 | CS[C@@H]1O[C@H](CO)[C@H](O)[C@H](n2cc(-c3ccccc3F)nn2)[C@H]1O
23 | 690 | 810 | 120 | > 5000 | CS[C@@H]1O[C@H](CO)[C@H](O)[C@H](n2cc(-c3cccc4ccccc34)nn2)[C@H]1O
24 | 1600 | – | 1900 | 670 | CS[C@@H]1O[C@H](CO)[C@H](O)[C@H](n2cc(-c3cccnc3)nn2)[C@H]1O
25 | 330 | 2000 | 130 | – | CS[C@@H]1O[C@H](CO)[C@H](O)[C@H](n2cc(S(=O)(=O)c3ccc(C)cc3)nn2)[C@H]1O
26 | 1600 | – | > 5000 | – | CS[C@@H]1O[C@H](CO)[C@H](O)[C@H](n2nncc2S(=O)(=O)c2ccc(C)cc2)[C@H]1O
27 | > 5000 | > 5000 | > 5000 | – | CNC(=O)c1nnn([C@H]2[C@@H](O)[C@@H](CO)O[C@@H](SC)[C@@H]2O)c1C(=O)NC
28 | 1100 | – | – | > 5000 | CNC(=O)c1cn([C@H]2[C@@H](O)[C@@H](CO)O[C@@H](SC)[C@@H]2O)nn1
29 | 640 | 1100 | 150 | > 5000 | CCCCNC(=O)c1cn([C@H]2[C@@H](O)[C@@H](CO)O[C@@H](SC)[C@@H]2O)nn1
30 | 1900 | 1500 | 360 | > 5000 | CS[C@@H]1O[C@H](CO)[C@H](O)[C@H](n2cc(C(=O)NCCCO)nn2)[C@H]1O
31 | 470 | > 5000 | 520 | > 5000 | CS[C@@H]1O[C@H](CO)[C@H](O)[C@H](n2cc(C(=O)NCCN3CCOCC3)nn2)[C@H]1O
32 | 540 | 2100 | – | > 5000 | CS[C@@H]1O[C@H](CO)[C@H](O)[C@H](n2cc(C(=O)NCc3ccccc3)nn2)[C@H]1O
33 | 490 | 5500 | 59 | 1000 | CO[C@@H]1O[C@H](CO)[C@@H](O[C@@H]2O[C@H](CO)[C@H](O)[C@H](O)[C@H]2O)[C@H](O)[C@H]1NC(C)=O

Row | Compound | Kd (Galectin-9) [µM] | Kd (Galectin-7) [µM] | Kd (Galectin-3) [µM] | Kd (Galectin-8) [µM]
34 | CO[C@@H]1O[C@H](CO)[C@H](O)[C@H](O)[C@H]1O | 3300 | 4800 | – | –
